Data published in ChEMBL document CHEMBL1147266, “New dammarane triterpenes from the aerial parts of Ibicella lutea grown in Argentina” (J Nat Prod, 2003).
In brackets after ≈: the same amount, converted by molar mass.

Tests used:
Type in all cases: functional, cell-based
[1] = tested on: T98G; experiment: Cytotoxicity against human T98G cells after 3 days by crystal violet staining; details: 72 h
Method in brief: (§1)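 Cells kept in log-phase growth in EMEM with nonessential amino acids, 2.0 mM L-glutamine, 5% FCS, 10^-2 M NaHCO3 and penicillin/streptomycin. Trypsin-harvested cells seeded at 1×10^4/well in 24-well dishes with graded sample concentrations, drug-free growth controls included, in duplicate. Incubated 3 days at 37 °C, 5% CO2, then crystal violet stained for approximate IC50. Coulter counts of trypsinized cells gave %G dose-response curves for IC50.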

[2] = tested on: A549; experiment: Cytotoxicity against human A549 cells after 3 days by crystal violet staining; details: A549, 72 h; method in brief: as §1
[3] = Cytotoxicity against human H116 cells after 3 days by crystal violet staining; details: H116, 72 h; method in brief: as §1
[4] = tested on: PSN1; experiment: Cytotoxicity against human PSN1 cells after 3 days by crystal violet staining; details: PSN1, 72 h; method in brief: as §1
[5] = tested on: HT-29; experiment: Cytotoxicity against human HT-29 cells after 3 days by crystal violet staining; details: HT-29, 72 h; method in brief: as §1

SMILES | IC50 [1] [µg/mL] | IC50 [2] [µg/mL] | IC50 [3] [µg/mL] | IC50 [4] [µg/mL] | IC50 [5] [µg/mL]
CC(=O)O[C@H]1CC[C@]2(C)[C@H]3C[C@@H](OC(C)=O)[C@@H]4[C@@H]([C@]5(C)CC[C@@H](C(C)(C)OC(C)=O)O5)CC[C@@]4(C)[C@]3(C)CC[C@H]2C1(C)C | > 5 | > 5 | > 5 | > 5 | –
CC(=O)O[C@H]1CC[C@]2(C)[C@H]3C[C@@H](OC(C)=O)[C@@H]4[C@@H]([C@]5(C)CC[C@@H](C(C)(C)O)O5)CC[C@@]4(C)[C@]3(C)CC[C@H]2C1(C)C | – | 5 (≈ 8.92 µM) | 5 (≈ 8.92 µM) | – | –
CC(C)(O)[C@H]1CC[C@@](C)([C@H]2CC[C@]3(C)[C@@H]2[C@H](O)C[C@@H]2[C@@]4(C)[C@H](O)C[C@@H](O)C(C)(C)[C@@H]4CC[C@]23C)O1 | – | > 10 | > 10 | – | > 10
CC(=O)O[C@@H]1C[C@@H](O)[C@]2(C)[C@H]3C[C@@H](O)[C@@H]4[C@@H]([C@]5(C)CC[C@H](C(C)(C)O)O5)CC[C@@]4(C)[C@]3(C)CC[C@H]2C1(C)C (relative stereo) | – | > 10 | > 10 | – | > 10
CC(C)(O)[C@@H]1CC[C@@](C)([C@H]2CC[C@]3(C)[C@@H]2[C@H](O)C[C@@H]2[C@@]4(C)CC[C@H](O)C(C)(C)[C@@H]4CC[C@]23C)O1 (relative stereo) | – | 5 (≈ 10.5 µM) | 5 (≈ 10.5 µM) | – | –
CC(=O)O[C@@H]1C[C@@H](OC(C)=O)[C@]2(C)[C@H]3C[C@@H](O)[C@@H]4[C@@H]([C@]5(C)CC[C@H](C(C)(C)O)O5)CC[C@@]4(C)[C@]3(C)CC[C@H]2C1(C)C (relative stereo) | – | > 10 | > 10 | – | > 10
CC(=O)O[C@@H]1C[C@@H]2[C@@]3(C)[C@H](OC(C)=O)C[C@@H](OC(C)=O)C(C)(C)[C@@H]3CC[C@@]2(C)[C@]2(C)CC[C@H]([C@]3(C)CC[C@H](C(C)(C)OC(C)=O)O3)[C@@H]12 | – | – | 5 (≈ 7.57 µM) | – | –
CC(=O)O[C@H]1CC[C@]2(C)[C@H]3C[C@@H](O)[C@@H]4[C@@H]([C@]5(C)CC[C@@H](C(C)(C)O)O5)CC[C@@]4(C)[C@]3(C)CC[C@H]2C1(C)C | > 5 | > 5 | > 5 | > 5 | –
CC(=O)O[C@@H]1C[C@@H]2[C@@]3(C)[C@H](OC(C)=O)C[C@@H](OC(C)=O)C(C)(C)[C@@H]3CC[C@@]2(C)[C@]2(C)CC[C@H]([C@]3(C)CC[C@H](C(C)(C)O)O3)[C@@H]12 (relative stereo) | > 5 | > 5 | > 5 | > 5 | –
